From ChEMBL document CHEMBL3853327 (J Med Chem, 2016)

Tests used:
[1] = tested on: Human immunodeficiency virus 1; assay: Fold resistance, ratio of EC50 for HIV1 3B harboring reverse transcriptase L100I mutant infected in human MT4 cells to EC50 for wild type HIV1 3B harboring reverse transcriptase infected in human MT4 cells; type: functional
Outline: (§1)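 Fold resistance is the EC50 against the mutant HIV-1 strain divided by the EC50 against WT IIIB. Both EC50s come from the MT-4 MTT cytoprotection assay (5-day read, 100−300 CCID50 inoculum).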

[2] = AUMC (0 to infinity) in Sprague-Dawley rat plasma at 8 mg/kg administered through oral gavage measured at 5 mins to 24 hrs post dosing by LC/MS analysis; type: ADME, organism-based; settings: in vivo
Outline: (§2)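 Male Sprague-Dawley rats, ten randomly split into two groups (n = 5), single gavage dose of 8 or 16 mg·kg−1 in PEG 400/normal saline (70/30, V/V). Jugular sinus blood into heparinized tubes at 5 min to 24 h; plasma separated at 2200g for 8 min, stored −20 °C. Methanol precipitation with internal standard, LC-MS quantitation against plasma standard curves. Parameters reported as mean ± SD.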

[3] = Apparent volume of distribution during terminal phase in Sprague-Dawley rat plasma at 8 mg/kg administered through oral gavage measured at 5 mins to 24 hrs post dosing by LC/MS analysis; type: ADME, organism-based; settings: read-out: Vz/F; outline: as §2
[4] = tested on: Human immunodeficiency virus 1; assay: Fold resistance, ratio of EC50 for HIV1 3B harboring reverse transcriptase E138K mutant infected in human MT4 cells to EC50 for wild type HIV1 3B harboring reverse transcriptase infected in human MT4 cells; type: functional; outline: as §1
[5] = tested on: Human immunodeficiency virus 1; assay: Fold resistance, ratio of EC50 for HIV1 3B harboring reverse transcriptase K103N mutant infected in human MT4 cells to EC50 for wild type HIV1 3B harboring reverse transcriptase infected in human MT4 cells; type: functional; outline: as §1
[6] = AUMC (0 to t) in Sprague-Dawley rat plasma at 16 mg/kg administered through oral gavage measured at 5 mins to 24 hrs post dosing by LC/MS analysis; type: ADME, organism-based; settings: in vivo; outline: as §2
[7] = Tmax in Sprague-Dawley rat plasma at 16 mg/kg administered through oral gavage measured at 5 mins to 24 hrs post dosing by LC/MS analysis; type: ADME, organism-based; settings: in vivo; outline: as §2
[8] = tested on: Human immunodeficiency virus 1; assay: Potency index, ratio of ETV EC50 to compound EC50 for HIV1 3B harboring reverse transcriptase F227L/V106A double mutant infected in human MT4 cells; type: functional
[9] = Apparent half life in Sprague-Dawley rat plasma at 16 mg/kg administered through oral gavage measured at 5 mins to 24 hrs post dosing by LC/MS analysis; type: ADME, organism-based; settings: in vivo; outline: as §2
[10] = tested on: Human immunodeficiency virus 1; assay: Potency index, ratio of ETV EC50 to compound EC50 for HIV1 3B harboring reverse transcriptase L100I mutant infected in human MT4 cells; type: functional
[11] = tested on: Human immunodeficiency virus 1; assay: Potency index, ratio of ETV EC50 to compound EC50 for HIV1 3B harboring reverse transcriptase Y181C mutant infected in human MT4 cells; type: functional
[12] = Selectivity index, ratio of CC50 for human mock-infected MT4 cells to EC50 for HIV1 3B harboring reverse transcriptase F227L/V106A double mutant infected in human MT4 cells; type: toxicity, cell-based; settings: MT4 cells (mock-infected for CC50, HIV-1 infected for EC50)
Outline: (§3)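 Selectivity index is CC50/EC50. CC50 is the concentration that reduces OD540 of mock-infected MT-4 cells by 50% in the 5-day MTT assay. EC50 is the 50% protection from virus-induced cytopathicity, measured in parallel on infected wells.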

[13] = tested on: Human immunodeficiency virus 1; assay: Fold resistance, ratio of EC50 for HIV1 3B harboring reverse transcriptase F227L/V106A double mutant infected in human MT4 cells to EC50 for wild type HIV1 3B harboring reverse transcriptase infected in human MT4 cells; type: functional; outline: as §1
[14] = VRT (0 to infinity) in Sprague-Dawley rat plasma at 8 mg/kg administered through oral gavage measured at 5 mins to 24 hrs post dosing by LC/MS analysis; type: ADME, organism-based; settings: in vivo; outline: as §2
[15] = Selectivity index, ratio of CC50 for human mock-infected MT4 cells to EC50 for HIV1 3B harboring reverse transcriptase K103N mutant infected in human MT4 cells; type: toxicity, cell-based; settings: MT4 cells (mock-infected for CC50, HIV-1 infected for EC50); outline: as §3
[16] = tested on: Human immunodeficiency virus 1; assay: Potency index, ratio of ETV EC50 to compound EC50 for HIV1 3B harboring reverse transcriptase E138K mutant infected in human MT4 cells; type: functional
[17] = Apparent half life in Sprague-Dawley rat plasma at 8 mg/kg administered through oral gavage measured at 5 mins to 24 hrs post dosing by LC/MS analysis; type: ADME, organism-based; settings: in vivo; outline: as §2
[18] = AUC (0 to infinity) in Sprague-Dawley rat plasma at 8 mg/kg administered through oral gavage measured at 5 mins to 24 hrs post dosing by LC/MS analysis; type: ADME, organism-based; parameters: dose 8 mg/kg, route oral, time infinity; settings: in vivo; outline: as §2
[19] = tested on: Mus musculus; assay: Acute toxicity in Kunming mouse assessed as increase in body weight at 2000 mg/kg, ig after 1 week; type: organism-based; settings: in vivo, po, 168 h
Outline: (§4)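 Kunming mice (18−22 g), fasted 12 h, then given a single intragastric dose suspended in PEG-400 (100 or 200 mg·mL−1 for 1000 or 2000 mg·kg−1). Six mice per dose group, half male and half female. Deaths and body-weight gain followed for 1 week.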

[20] = VRT (0 to t) in Sprague-Dawley rat plasma at 8 mg/kg administered through oral gavage measured at 5 mins to 24 hrs post dosing by LC/MS analysis; type: ADME, organism-based; settings: in vivo; outline: as §2
[21] = AUC (0 to t) in Sprague-Dawley rat plasma at 8 mg/kg administered through oral gavage measured at 5 mins to 24 hrs post dosing by LC/MS analysis; type: ADME, organism-based; parameters: dose 8 mg/kg, time 0.083-24 hr, route oral; outline: as §2
[22] = Selectivity index, ratio of CC50 for human mock-infected MT4 cells to EC50 for wild type HIV1 3B harboring reverse transcriptase infected in human MT4 cells; type: toxicity, cell-based; settings: MT4 cells (mock-infected for CC50, HIV-1 infected for EC50); outline: as §3
[23] = Cmax in Sprague-Dawley rat plasma at 16 mg/kg administered through oral gavage measured at 5 mins to 24 hrs post dosing by LC/MS analysis; type: ADME, organism-based; parameters: dose 16 mg/kg, route oral; settings: in vivo; outline: as §2
[24] = tested on: Mus musculus; assay: Acute toxicity in Kunming mouse assessed as mortality at 2000 mg/kg, ig after 1 week; type: organism-based; settings: in vivo, po, 168 h; outline: as §4
[25] = Selectivity index, ratio of CC50 for human mock-infected MT4 cells to EC50 for HIV1 3B harboring reverse transcriptase E138K mutant infected in human MT4 cells; type: toxicity, cell-based; settings: MT4 cells (mock-infected for CC50, HIV-1 infected for EC50); outline: as §3
[26] = Selectivity index, ratio of CC50 for human mock-infected MT4 cells to EC50 for HIV1 3B harboring reverse transcriptase Y181C mutant infected in human MT4 cells; type: toxicity, cell-based; settings: MT4 cells (mock-infected for CC50, HIV-1 infected for EC50); outline: as §3
[27] = tested on: Human immunodeficiency virus 1; assay: Potency index, ratio of ETV EC50 to compound EC50 for wild type HIV1 3B harboring reverse transcriptase infected in human MT4 cells; type: functional
[28] = Selectivity index, ratio of CC50 for human mock-infected MT4 cells to EC50 for HIV1 RES056 harboring reverse transcriptase K103N/Y181C double mutant infected in human MT4 cells; type: toxicity, cell-based; settings: MT4 cells (mock-infected for CC50, HIV-1 infected for EC50); outline: as §3
[29] = tested on: Human immunodeficiency virus 1; assay: Antiviral activity against HIV1 3B harboring reverse transcriptase E138K mutant infected in human MT4 cells assessed as protection against virus induced cytotoxicity after 5 days by MTT assay; type: functional, cell-based; settings: Human immunodeficiency virus 1, 3B, MT4, 120 h
Outline: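 MTT cytopathicity assay in MT-4 cells (6 × 10^5 cells/mL). Compounds serially diluted 5-fold in triplicate wells, run in parallel on infected and mock-infected cells. Virus added at 100−300 CCID50 per well. Viability read spectrophotometrically at 540 and 690 nm after 5 days, using the median OD of three wells. EC50 is the concentration giving 50% protection from viral cytopathogenicity.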

**Q.** For `Cc1cc(C#N)cc(C)c1Oc1nc(NC2CCN(Cc3ccc(S(N)(=O)=O)cc3)CC2)nc2ccsc12`, which “Ratio EC50” value [1] is on record?
**A.** The value was less than 3.

**Q.** What about the AUMC [2] of the same compound?
**A.** The AUMC was 6474.1 ug/L.hr.

**Q.** And the Vd/F [3]?
**A.** Its Vd/F is 38.2 L/kg.

**Q.** And the “Ratio EC50” value [4]?
**A.** The value was less than 3.

**Q.** What about the “Ratio EC50” value [5] of the same compound?
**A.** The value was less than 3.

**Q.** And the AUMCt [6]?
**A.** The AUMCt was 5458.8 ug/L.hr.

**Q.** And the Tmax [7]?
**A.** Its Tmax is 48 min.

**Q.** And the “Ratio EC50” value [8]?
**A.** Its value is 7.

**Q.** What about the “t1/2(app)” value [9] of the same compound?
**A.** The value was 3.6 h.

**Q.** And the “Ratio EC50” value [10]?
**A.** Its value is 1.6.

**Q.** And the “Ratio EC50” value [11]?
**A.** The value was 5.

**Q.** And the selectivity ratio [12]?
**A.** Its selectivity ratio is greater than 78100.

**Q.** And the “Ratio EC50” value [13]?
**A.** The value was less than 3.

**Q.** What about the VRT [14] of the same compound?
**A.** The VRT was 13.31 hr2.

**Q.** What about the selectivity ratio [15] of the same compound?
**A.** The selectivity ratio was greater than 67400.

**Q.** And the “Ratio EC50” value [16]?
**A.** The value was 5.

**Q.** What about the “t1/2(app)” value [17] of the same compound?
**A.** Its value is 2.51 h.

**Q.** And the AUC [18]?
**A.** Its AUC is 1720.9 µg·h/L.

**Q.** And the Activity [19]?
**A.** Its Activity is “Non-Toxic”.

**Q.** And the “VRT(t)” value [20]?
**A.** The value was 7.78 hr2.

**Q.** And the AUC(0-t) [21]?
**A.** The AUC(0-t) was 1680 ng·h/mL.

**Q.** What about the selectivity ratio [22] of the same compound?
**A.** The selectivity ratio was greater than 159000.

**Q.** What about the Cmax [23] of the same compound?
**A.** Its Cmax is 472 ng/mL.

**Q.** What about the Activity [24] of the same compound?
**A.** Its Activity is “Non-Toxic”.

**Q.** And the selectivity ratio [25]?
**A.** Its selectivity ratio is greater than 75800.

**Q.** What about the selectivity ratio [26] of the same compound?
**A.** The selectivity ratio was greater than 78100.

**Q.** And the “Ratio EC50” value [27]?
**A.** The value was 3.

**Q.** And the selectivity ratio [28]?
**A.** Its selectivity ratio is 53500.

**Q.** What about the EC50 [29] of the same compound?
**A.** Its EC50 is 2.9 nM.
